Screening results from PubChem.
A selection: hits, their analogues and other compounds. The true share with any hit is near 3.4%.
CHT allo act – CHT positive allosteric modulators, primary screen, cell-based, membrane potential dye, choline EC20 | B-score at 10 µM | 310,000 tested, 0.49% active | High affinity choline transporter 1 (Homo sapiens), Q9GZV3 | AID 488977, 2010 | CHT-expressing cells; active compounds read high; LV-AA mutant CHT in HEK293 cells;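 active = initial fluorescence not abnormally high and integrated response B-score, plate-corrected, over 3 SD above library mean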
Target sequence (Q9GZV3 whole entry, looked up): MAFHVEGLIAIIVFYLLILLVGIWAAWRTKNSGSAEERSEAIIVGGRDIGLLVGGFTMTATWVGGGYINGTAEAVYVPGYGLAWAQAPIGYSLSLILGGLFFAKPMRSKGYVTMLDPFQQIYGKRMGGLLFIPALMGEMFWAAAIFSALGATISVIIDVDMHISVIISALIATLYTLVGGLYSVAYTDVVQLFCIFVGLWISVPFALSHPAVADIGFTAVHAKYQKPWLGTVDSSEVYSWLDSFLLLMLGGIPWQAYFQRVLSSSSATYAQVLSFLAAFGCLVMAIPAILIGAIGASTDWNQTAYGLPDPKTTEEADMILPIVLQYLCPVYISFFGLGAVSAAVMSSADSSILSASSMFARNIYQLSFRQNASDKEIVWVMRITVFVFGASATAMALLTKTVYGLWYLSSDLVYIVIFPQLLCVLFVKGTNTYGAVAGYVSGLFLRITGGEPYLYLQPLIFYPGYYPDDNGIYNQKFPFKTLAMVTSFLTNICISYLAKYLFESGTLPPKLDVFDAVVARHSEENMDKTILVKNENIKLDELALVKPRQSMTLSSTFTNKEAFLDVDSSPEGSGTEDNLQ
TMEM16A act – TMEM16A chloride channel activators or potentiators, primary screen, cell-based, HTS; HEK293 TMEM16A/YFP-H148Q/I152L, iodide quench fluorescence; active compounds read low; Anoctamin-1 (Mus musculus), Q8BHY3; B-score at 10 µM; 340,000 tested, 0.3% active;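 active = fluorescence-ratio B-score plate-corrected deviation score at least 3 library SD below zero, with starting fluorescence score within 5 deviations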;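 also: channel opened by trigger with iodide after compound preincubation; score built on the fluorescence ratio of max minus min over baseline; more negative score means more quench and so TMEM16A activation or potentiation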
ANO1 block – TMEM16A chloride channel inhibitors, primary screen, cell-based, HTS; Anoctamin-1 (Mus musculus), Q8BHY3; HEK293 TMEM16A/YFP iodide influx fluorescence, ionomycin; normalized B-score (activity score, 25-100; higher = stronger inhibition) at 10 µM; 310,000 tested, 1.2% active; AID 588511, 2011;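 active = ratio plate-corrected score three or more library SD toward inhibition, starting fluorescence score within five deviations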;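 also: score derived from kinetic fluorescence span divided by baseline fluorescence per well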
VIM-2 inhibitor – VIM-2 metallo-beta-lactamase inhibitors, primary screen, biochemical, epi-absorbance readout, Pseudomonas aeruginosa enzyme. purified VIM-2, nitrocefin hydrolysis, epi-absorbance fluorescence. inhibition, % at 5.6 µM. 290,000 tested, 0.89% active. AID 1527, 2009;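 active = inhibition above the mean of all tested compounds plus 3 SD, cutoff set per screening run, cut at about 7.5% in these data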;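 also: red hydrolysis product quenches plate fluorescence so inhibitors raise well fluorescence; 0% = enzyme with DMSO and 100% = DMSO without enzyme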
IMP-1 inh-1 – IMP-1 metallo-beta-lactamase inhibitors, primary screen, biochemical, epi-absorbance readout, Pseudomonas aeruginosa enzyme. inhibition, % at 5.6 µM. 290,000 tested, 0.45% active. purified IMP-1, nitrocefin hydrolysis, epi-absorbance fluorescence. metallo-beta-lactamase IMP-1 (Pseudomonas aeruginosa);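 active = inhibition above the mean plus 3 SD of all compounds in the same screening run, cut at about 4.5% in these data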;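 also: 0% = IMP-1 with DMSO and 100% = DMSO wells lacking enzyme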
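assay system = purified recombinant IMP-1 metallo-beta-lactamase enzyme | schedule = 15 min preincubation plus 25 min reaction at 25 °C | signal = Epi-absorbance fluorescence, 480 nm excitation, 530 nm emission | read-out basis = percent inhibition from optical density relative to buffer-blank wells | controls = IMP-1 with DMSO as 0%, enzyme-free DMSO as 100%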
CHT block – inhibitors of human choline transporter CHT; 310,000 tested, 0.86% active; CHT-expressing cells, membrane potential dye, choline response; active compounds read low; AID 488975, 2010; High affinity choline transporter 1 (Homo sapiens), Q9GZV3; B-score at 10 µM;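 active = B-score over 3 SD under the library average, and starting fluorescence ratio not unusually high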;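 also: choline stimulus applied at its EC90 after an EC20 pre-addition; B-score computed on integrated fluorescence ratio after choline addition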
IMP-1 inh-2 – IMP-1 metallo-beta-lactamase inhibitors, confirmation, selectivity assay for selective VIM-2 inhibitor project, biochemical, epi-absorbance readout, triplicate; shares compounds with VIM-2 inhibitor; purified IMP-1, nitrocefin hydrolysis, epi-absorbance fluorescence; inhibition, % at 5.6 µM; 1,300 tested, under 10 active; AID 1856, 2009; call rule not given here;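 also: 0% = enzyme with vehicle and 100% = vehicle without enzyme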
VIM-2 FRET ctr – VIM-2 inhibitors in FRET format, confirmation, artefact control for selective VIM-2 inhibitor project, biochemical, epi-absorbance artifact exclusion; shares compounds with VIM-2 inhibitor; purified VIM-2, CCF2 FRET substrate hydrolysis; inhibition, % at 5.6 µM; 1,300 tested, 23% active; AID 1857, 2009;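 active = inhibition above the mean of all tested compounds plus 3 SD, cut at about 19% in these data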;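 also: 0% = VIM-2 plus DMSO and 100% = no enzyme wells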
TEM-1 counter – TEM-1 serine beta-lactamase inhibitors, counter-screen for VIM-2 inhibitor project, biochemical, epi-absorbance, HTS. shares compounds with VIM-2 inhibitor. Purified TEM-1, nitrocefin hydrolysis, epi-absorbance fluorescence. inhibition, % at 5.6 µM. 1,300 tested, 3% active. AID 1866, 2009;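 active = inhibition above that campaign's mean inhibition plus 3 SD, cut at about 0.46% in these data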;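 also: 0% = TEM-1 with DMSO and 100% = TEM-1 with 100 µM potassium clavulanate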
VIM-2 confirm 2 – VIM-2 metallo-beta-lactamase inhibitors, confirmation, biochemical, epi-absorbance, hits shared with IMP-1 screen. shares compounds with VIM-2 inhibitor. purified VIM-2, nitrocefin hydrolysis. inhibition, % at 5.6 µM. 1,300 tested, 96% active;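 active = inhibition of the VIM-2 beta-lactamase enzyme above about 11% from the earlier first-round screen, limit read from the data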;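 also: 0% = VIM-2 with DMSO and 100% = buffer wells without enzyme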
CHT activ conf – CHT activators, confirmation, cell-based, membrane potential dye, duplicate | shares compounds with CHT allo act | 2,500 tested, 91% active | AID 504833, 2011 | CHT-expressing cells, membrane potential dye fluorescence (FDSS); % of choline EC20–EC90 response window; HEK293 expressing CHT LV-AA mutant; choline added at its EC20 | activation, % at 10 µM;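 active = primary screen active, with duplicate mean activation above negative control mean plus 3 SD, cut at about 11% in these data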
HEK293 MP dye – membrane potential response in parental HEK293 cells, counter-screen for CHT activator project, cell-based, membrane potential dye. shares compounds with CHT allo act. membrane potential dye fluorescence (FDSS); measured after EC20 choline addition. ratio readout change at 10 µM, hits read low. 2,500 tested, 62% active. AID 623908, 2012;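 active = duplicate-averaged ratio beyond 3 SD from buffer wells, up or down, though filed actives are nearly all decreases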
An asterisk follows results filed as active; i = inactive; / = no result shown.

SMILES	CHT allo act	TMEM16A act	ANO1 block	VIM-2 inhibitor	IMP-1 inh-1	CHT block	IMP-1 inh-2	VIM-2 FRET ctr	TEM-1 counter	VIM-2 confirm 2	CHT activ conf	HEK293 MP dye
CCN(CC)S(=O)(=O)c1ccc(OCC(=O)NC(=O)Cc2ccccc2)c([N+](=O)[O-])c1	/	i	/	/	/	/	/	/	/	/	/	/
c1cncc(Nc2nc(-c3cccnc3)cs2)c1	6.92*	i	i	12.2*	-2.6	i	-3.1	-7.7	-6.7	41.2*	42.5*	-45.1*
CCn1c(=O)n(CC)c2cc(N3CCCC3)c(NC(=O)c3ccccc3OC)cc21	i	i	i	-1.3	-3.6	i	/	/	/	/	/	/
O=c1cc(CN2CCN(CCO)CC2)c2cc3c(cc2o1)CCC3	i	i	i	16.5*	-2.6	i	-2.7	0.3	-6.5	32.6*	45.5*	-43.7*
Cc1cc(OCC(=O)NCCCn2ccnc2)c2c(C)cc(=O)oc2c1	7.08*	i	i	28.1*	-1.8	i	-3.9	-2.6	-4.9	35.5*	65.2*	-55.6*
Cc1cc(OC(C)C(=O)NCCCn2ccnc2)c2c(C)cc(=O)oc2c1 (stereo unspecified)	i	i	i	27.8*	-1.8	i	-2.1	-4.1	-2.9	39.1*	44.7*	-39*
CNC(=S)N/N=C/c1ccc(-c2cc([N+](=O)[O-])ccc2Cl)o1	i	i	i	-1.1	-2.1	i	/	/	/	/	/	/
COc1ccc2c(c1)c1ncn(CCN3CCNCC3)c(=O)c1n2C	i	i	i	14.1*	-1.0	i	-0.8	0.4	-7.8	31.3*	16.2*	-20.1*
Cc1c2c(n3c(nc4ccccc43)c1C#N)N(CCCN(C)C)CC2	6.99*	i	i	31.7*	-1.6	i	-3.1	-90.3	-8.4	47.6*	43.7*	-66.4*
CCc1ccccc1NC(=O)CSc1nc2n[nH]c(C)c2c(=N)n1-c1ccc(OC)cc1	/	i	/	-2.0	-4.5	/	/	/	/	/	/	/
CN1CCc2c(sc(NC(=O)c3cc(Cl)sc3Cl)c2C(N)=O)C1	i	/	i	13.5*	0.8	i	-0.7	5.6	-3.5	20.6*	21.6*	i
CC(C)Cn1c(N)c(C(=O)COC(=O)C2CC(=O)N(c3ccc4c(c3)OCCO4)C2)c(=O)n(C)c1=O (stereo unspecified)	i	i	i	/	/	i	/	/	/	/	/	/
CCN(CC)CCCCNc1ncc2cc(-c3cc(OC)cc(OC)c3)c(NC(=O)NC(C)(C)C)nc2n1	6.73*	i	i	17.3*	-2.7	i	-3.8	5.4	-7.5	24.7*	46.5*	-22.8*
O=c1c2ccccc2nc2ccc(NCc3ccco3)nn12	i	i	i	0.9	1.3	i	/	/	/	/	/	/
CC1CCCCN1CCNC(=O)c1cc2c(=O)n(C)c3ccccc3c2n1C (stereo unspecified)	i	i	i	19.6*	-4.5	i	-1.9	4.3	-7.0	31.0*	29.7*	-20.8*
CCOc1ccc(CCNC(=O)COC(=O)c2sccc2C)cc1OCC	i	i	i	/	/	i	/	/	/	/	/	/
c1cncc(Nc2nc(-c3ccncc3)cs2)c1	7.48*	i	i	16.0*	-0.7	i	-2.1	-3.9	-5.3	38.2*	46.1*	-48.9*
COc1cc2c[n+](C)c3c4ccccc4ccc3c2cc1OC	/	i	/	/	/	/	/	/	/	/	/	/
O=C(NCc1cccnc1)c1cccn2c(=O)c3sccc3nc12	7.78*	i	i	26.4*	-1.0	i	-3.1	-0.8	-9.3	50.7*	54.3*	-52.5*
Cc1ccc(S(=O)(=O)N(C)C)cc1NC(=O)COC(=O)c1ccc2c(c1)OCCO2	i	i	i	-1.5	-2.1	i	/	/	/	/	/	/
CC12CCC(=O)N1C(C(=O)OCC(=O)Nc1ccc(C(F)(F)F)cc1)CS2 (stereo unspecified)	/	i	/	/	/	/	/	/	/	/	/	/
